ChEMBL document CHEMBL1154352, “Toll-like receptor 7 selective synthetic oligoribonucleotide agonists: synthesis and structure-activity relationship studies” (J Med Chem, 2009)
Activity calls are given as the source filed them. The calls are words filed in the database; no cut-off is given here.

What was measured:
[1] = target: T1, Toll-like receptor 7 (Homo sapiens) (UniProt Q9NYK1); assay: Activation of human TLR7 expressed in HEK293XL assessed as induction of NF-kappaB activity by reporter gene assay
T1 sequence (whole entry): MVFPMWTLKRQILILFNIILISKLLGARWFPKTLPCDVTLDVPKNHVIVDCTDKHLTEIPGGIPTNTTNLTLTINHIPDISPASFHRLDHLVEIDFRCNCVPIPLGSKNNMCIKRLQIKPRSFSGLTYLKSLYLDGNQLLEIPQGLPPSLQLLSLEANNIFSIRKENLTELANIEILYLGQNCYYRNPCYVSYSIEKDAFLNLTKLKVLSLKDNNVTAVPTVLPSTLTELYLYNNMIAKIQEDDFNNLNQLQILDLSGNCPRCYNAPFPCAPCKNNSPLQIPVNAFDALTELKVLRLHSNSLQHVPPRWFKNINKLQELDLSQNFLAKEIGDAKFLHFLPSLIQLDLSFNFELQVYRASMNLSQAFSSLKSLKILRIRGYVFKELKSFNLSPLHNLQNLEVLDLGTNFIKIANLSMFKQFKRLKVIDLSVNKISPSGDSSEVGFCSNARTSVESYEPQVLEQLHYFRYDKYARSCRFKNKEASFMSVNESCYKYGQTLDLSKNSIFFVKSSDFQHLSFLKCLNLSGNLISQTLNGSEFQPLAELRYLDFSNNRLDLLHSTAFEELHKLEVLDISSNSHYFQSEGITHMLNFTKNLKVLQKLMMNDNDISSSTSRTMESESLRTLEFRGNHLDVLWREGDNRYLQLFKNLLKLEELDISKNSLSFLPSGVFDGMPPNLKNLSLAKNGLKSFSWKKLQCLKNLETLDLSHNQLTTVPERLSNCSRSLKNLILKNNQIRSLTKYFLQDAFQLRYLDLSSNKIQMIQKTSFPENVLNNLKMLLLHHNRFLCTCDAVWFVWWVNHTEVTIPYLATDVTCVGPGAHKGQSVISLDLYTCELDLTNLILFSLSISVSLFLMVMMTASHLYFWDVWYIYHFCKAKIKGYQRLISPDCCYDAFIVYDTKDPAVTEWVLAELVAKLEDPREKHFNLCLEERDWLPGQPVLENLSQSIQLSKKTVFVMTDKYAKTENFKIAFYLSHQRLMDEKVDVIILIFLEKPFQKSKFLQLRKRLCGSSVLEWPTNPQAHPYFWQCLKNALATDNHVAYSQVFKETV
In short: (§1)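 HEK293 cells stably expressing human TLR7 or TLR8, transiently transfected with SEAP reporter plasmid; medium replaced, SIMRA compounds added, 18 h incubation. Supernatant SEAP measured by QuantiBlue; expressed as fold increase in NF-κB activity over PBS control. Tabulated data at 50 μg/mL, representative of three independent experiments.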

[2] = organism: Homo sapiens; assay: Ratio of human TLR7 activity to human TLR8 activity
In short: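 TLR7/TLR8 ratio computed from fold NF-κB (SEAP reporter) activation in HEK293 cells stably expressing human TLR7 versus TLR8, compounds at 50 μg/mL, 18 h exposure; representative of three independent experiments.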

[3] = target: T2, Toll-like receptor 8 (Homo sapiens) (UniProt Q9NR97); assay: Activation of human TLR8 expressed in HEK293XL assessed as induction of NF-kappaB activity by reporter gene assay; in short: as §1
T2 sequence (whole entry): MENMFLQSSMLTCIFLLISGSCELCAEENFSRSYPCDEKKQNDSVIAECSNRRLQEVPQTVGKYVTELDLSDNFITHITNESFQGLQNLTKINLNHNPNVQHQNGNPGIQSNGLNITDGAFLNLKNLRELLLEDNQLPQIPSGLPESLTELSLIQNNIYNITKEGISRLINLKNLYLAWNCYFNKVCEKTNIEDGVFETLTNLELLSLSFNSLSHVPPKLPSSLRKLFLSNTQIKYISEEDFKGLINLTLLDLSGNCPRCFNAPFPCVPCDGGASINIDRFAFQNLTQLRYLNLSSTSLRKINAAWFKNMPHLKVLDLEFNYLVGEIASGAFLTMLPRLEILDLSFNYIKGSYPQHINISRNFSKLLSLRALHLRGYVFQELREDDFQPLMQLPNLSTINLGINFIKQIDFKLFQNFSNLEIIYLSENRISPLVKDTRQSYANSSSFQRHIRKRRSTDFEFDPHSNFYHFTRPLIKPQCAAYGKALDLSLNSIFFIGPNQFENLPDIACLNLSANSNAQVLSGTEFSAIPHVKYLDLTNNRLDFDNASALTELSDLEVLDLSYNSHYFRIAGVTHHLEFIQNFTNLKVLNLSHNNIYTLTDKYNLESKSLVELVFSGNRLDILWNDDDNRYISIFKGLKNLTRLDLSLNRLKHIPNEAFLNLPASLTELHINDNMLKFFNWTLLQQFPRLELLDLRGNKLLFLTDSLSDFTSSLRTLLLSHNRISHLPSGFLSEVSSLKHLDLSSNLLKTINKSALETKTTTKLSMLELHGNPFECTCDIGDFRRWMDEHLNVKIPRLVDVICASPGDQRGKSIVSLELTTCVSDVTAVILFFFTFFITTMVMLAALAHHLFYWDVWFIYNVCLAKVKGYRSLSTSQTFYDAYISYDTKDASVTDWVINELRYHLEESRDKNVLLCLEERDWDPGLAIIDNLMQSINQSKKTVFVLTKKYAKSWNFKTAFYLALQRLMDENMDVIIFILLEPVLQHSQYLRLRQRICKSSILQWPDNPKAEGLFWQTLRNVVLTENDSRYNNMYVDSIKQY

Row | SMILES | Activity [1] | Activity [2] | Activity [3]
1 | Nc1ccn([C@@H]2O[C@H](COP(=O)(S)O[C@H]3[C@@H](O)[C@H](n4cnc5c(N)ncnc54)O[C@@H]3CO)[C@@H](OP(=O)(S)OC[C@H]3O[C@@H](n4ccc(=O)[nH]c4=O)[C@H](O)[C@@H]3OP(=O)(S)OC[C@H]3O[C@@H](n4ccc(=O)[nH]c4=O)[C@H](O)[C@@H]3OP(=O)(S)OC[C@H]3O[C@@H](n4cnc5c(=O)[nH]c(N)nc54)[C@H](O)[C@@H]3OP(=O)(S)OC[C@H]3O[C@@H](n4cnc5c(N)ncnc54)[C@H](O)[C@@H]3OP(=O)(S)OC[C@H]3O[C@@H](n4ccc(N)nc4=O)[C@H](O)[C@@H]3OP(=O)(S)OC[C@H]3O[C@@H](n4cnc5c(=O)[nH]c(N)nc54)[C@H](O)[C@@H]3OP(=O)(S)OC[C@H]3O[C@@H](n4cnc5c(N)ncnc54)[C@H](O)[C@@H]3OP(=O)(S)OC[C@H]3O[C@@H](n4ccc(=O)[nH]c4=O)[C@H](O)[C@@H]3OP(=O)(S)OC[C@H]3O[C@@H](n4ccc(=O)[nH]c4=O)[C@H](O)[C@@H]3OP(=O)(S)OCC(O)COP(=O)(S)O[C@H]3[C@@H](O)[C@H](n4ccc(=O)[nH]c4=O)O[C@@H]3COP(=O)(S)O[C@H]3[C@@H](O)[C@H](n4ccc(=O)[nH]c4=O)O[C@@H]3COP(=O)(S)O[C@H]3[C@@H](O)[C@H](n4cnc5c(N)ncnc54)O[C@@H]3COP(=O)(S)O[C@H]3[C@@H](O)[C@H](n4cnc5c(=O)[nH]c(N)nc54)O[C@@H]3COP(=O)(S)O[C@H]3[C@@H](O)[C@H](n4ccc(N)nc4=O)O[C@@H]3COP(=O)(S)O[C@H]3[C@@H](O)[C@H](n4cnc5c(N)ncnc54)O[C@@H]3COP(=O)(S)O[C@H]3[C@@H](O)[C@H](n4cnc5c(=O)[nH]c(N)nc54)O[C@@H]3COP(=O)(S)O[C@H]3[C@@H](O)[C@H](n4ccc(=O)[nH]c4=O)O[C@@H]3COP(=O)(S)O[C@H]3[C@@H](O)[C@H](n4ccc(=O)[nH]c4=O)O[C@@H]3COP(=O)(S)O[C@H]3[C@@H](O)[C@H](n4ccc(N)nc4=O)O[C@@H]3COP(=O)(S)O[C@H]3[C@@H](O)[C@H](n4cnc5c(N)ncnc54)O[C@@H]3CO)[C@H]2O)c(=O)n1 (stereo partly specified) | inactive | Dose-dependent effect | inactive
2 | Nc1ccn([C@@H]2O[C@H](COP(=O)(S)O[C@H]3[C@@H](O)[C@H](n4cnc5c(N)ncnc54)O[C@@H]3CO)[C@@H](OP(=O)(S)OC[C@H]3O[C@@H](n4ccc(=O)[nH]c4=O)[C@H](O)[C@@H]3OP(=O)(S)OC[C@H]3O[C@@H](n4ccc(=O)[nH]c4=O)[C@H](O)[C@@H]3OP(=O)(S)OC[C@H]3O[C@@H](n4ccc5c(=O)[nH]c(N)nc54)[C@H](O)[C@@H]3OP(=O)(S)OC[C@H]3O[C@@H](n4cnc5c(N)ncnc54)[C@H](O)[C@@H]3OP(=O)(S)OC[C@H]3O[C@@H](n4cnc5c(N)ncnc54)[C@H](O)[C@@H]3OP(=O)(S)OC[C@H]3O[C@@H](n4cnc5c(=O)[nH]c(N)nc54)[C@H](O)[C@@H]3OP(=O)(S)OC[C@H]3O[C@@H](n4ccc(N)nc4=O)[C@H](O)[C@@H]3OP(=O)(S)OC[C@H]3O[C@@H](n4ccc(=O)[nH]c4=O)[C@H](O)[C@@H]3OP(=O)(S)OC[C@H]3O[C@@H](n4ccc(=O)[nH]c4=O)[C@H](O)[C@@H]3OP(=O)(S)OCC(O)COP(=O)(S)O[C@H]3[C@@H](O)[C@H](n4ccc(=O)[nH]c4=O)O[C@@H]3COP(=O)(S)O[C@H]3[C@@H](O)[C@H](n4ccc(=O)[nH]c4=O)O[C@@H]3COP(=O)(S)O[C@H]3[C@@H](O)[C@H](n4ccc(N)nc4=O)O[C@@H]3COP(=O)(S)O[C@H]3[C@@H](O)[C@H](n4cnc5c(=O)[nH]c(N)nc54)O[C@@H]3COP(=O)(S)O[C@H]3[C@@H](O)[C@H](n4cnc5c(N)ncnc54)O[C@@H]3COP(=O)(S)O[C@H]3[C@@H](O)[C@H](n4cnc5c(N)ncnc54)O[C@@H]3COP(=O)(S)O[C@H]3[C@@H](O)[C@H](n4cnc5c(=O)[nH]c(N)nc54)O[C@@H]3COP(=O)(S)O[C@H]3[C@@H](O)[C@H](n4ccc(=O)[nH]c4=O)O[C@@H]3COP(=O)(S)O[C@H]3[C@@H](O)[C@H](n4ccc(=O)[nH]c4=O)O[C@@H]3COP(=O)(S)O[C@H]3[C@@H](O)[C@H](n4ccc(N)nc4=O)O[C@@H]3COP(=O)(S)O[C@H]3[C@@H](O)[C@H](n4cnc5c(N)ncnc54)O[C@@H]3CO)[C@H]2O)c(=O)n1 (stereo partly specified) | inactive | Dose-dependent effect | inactive
